Measured values as given in ChEMBL document CHEMBL1782047, “Retinoid receptor subtype-selective modulators through synthetic modifications of RARgamma agonists” (Bioorg Med Chem, 2009).
Active and inactive are the calls of the source. The rule behind the calls is not given here.

What was measured:
Type in all cases: cell-based
[1] = molecular target: T1, Retinoic acid receptor alpha (Mus musculus) (UniProt P11416); experiment: Agonist activity at yeast GAL4 fused mouse RARalpha ligand binding domain expressed in HeLa cells assessed as receptor transactivation by luciferase reporter gene assay
T1 sequence (whole entry): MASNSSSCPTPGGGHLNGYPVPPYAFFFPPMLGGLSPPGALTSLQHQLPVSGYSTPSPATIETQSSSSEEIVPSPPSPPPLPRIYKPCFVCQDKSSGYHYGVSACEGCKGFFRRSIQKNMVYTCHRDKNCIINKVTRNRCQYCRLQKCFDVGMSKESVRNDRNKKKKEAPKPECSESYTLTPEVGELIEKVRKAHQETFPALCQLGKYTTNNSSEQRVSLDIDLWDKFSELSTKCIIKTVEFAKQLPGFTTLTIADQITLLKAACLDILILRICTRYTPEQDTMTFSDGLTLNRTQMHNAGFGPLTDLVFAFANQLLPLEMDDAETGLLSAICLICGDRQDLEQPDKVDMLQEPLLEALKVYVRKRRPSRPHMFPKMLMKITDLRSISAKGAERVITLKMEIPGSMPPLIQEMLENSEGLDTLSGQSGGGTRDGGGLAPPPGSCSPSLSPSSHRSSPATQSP
In short: (§1)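 Stably transfected HeLa lines carrying a (17m)5-βG-Luc-Neo reporter and the matching Gal4-mRAR fusion were seeded at 160,000 cells/well. After 12 h, cells were given ligand across a dose range in phenol-red-free DMEM with 5% charcoal-treated FCS and held 12 h at 37 °C, 5% CO2. Lysates were read for luciferase with luciferin, ATP and coenzyme A. Fold induction is compound RLU over vehicle-control RLU.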

[2] = molecular target: T2, Retinoic acid receptor gamma (Mus musculus) (UniProt P18911); experiment: Agonist activity at yeast GAL4 fused mouse RARgamma ligand binding domain expressed in HeLa cells assessed as receptor transactivation by luciferase reporter gene assay; in short: as §1
T2 sequence (whole entry): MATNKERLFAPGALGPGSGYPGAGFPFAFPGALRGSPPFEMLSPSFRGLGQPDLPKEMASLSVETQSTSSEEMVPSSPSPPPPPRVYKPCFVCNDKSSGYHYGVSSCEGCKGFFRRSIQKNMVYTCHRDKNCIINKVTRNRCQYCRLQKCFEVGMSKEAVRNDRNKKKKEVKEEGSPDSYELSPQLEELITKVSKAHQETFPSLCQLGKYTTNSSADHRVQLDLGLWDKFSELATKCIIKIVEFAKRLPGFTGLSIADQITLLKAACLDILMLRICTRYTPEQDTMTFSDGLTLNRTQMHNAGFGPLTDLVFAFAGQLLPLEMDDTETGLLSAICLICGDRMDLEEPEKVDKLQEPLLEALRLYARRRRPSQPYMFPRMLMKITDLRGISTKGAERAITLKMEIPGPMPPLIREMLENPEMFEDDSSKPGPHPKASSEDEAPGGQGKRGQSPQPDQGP

[3] = molecular target: T2, Retinoic acid receptor gamma (Mus musculus); experiment: (§2) Antagonist activity at yeast GAL4 fused mouse RARgamma ligand binding domain expressed in HeLa cells assessed as inhibition of TTNPB-induced receptor transactivation by luciferase reporter gene assay
In short: (§3)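 The Gal4-mRAR fusion HeLa reporter lines [(17m)5-βG-Luc-Neo] were seeded at 160,000 cells/well. After 12 h, cells got 10 nM TTNPB plus rising test-compound concentrations in phenol-red-free DMEM with 5% charcoal-treated FCS for 12 h at 37 °C, 5% CO2. Luciferase in lysates was read luminometrically. Antagonism is the loss of activity relative to TTNPB alone.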

[4] = molecular target: T3, Retinoic acid receptor beta (Mus musculus) (UniProt P22605); experiment: (§4) Antagonist activity at yeast GAL4 fused mouse RARbeta ligand binding domain expressed in HeLa cells assessed as inhibition of TTNPB-induced receptor transactivation by luciferase reporter gene assay; in short: as §3
T3 sequence (whole entry): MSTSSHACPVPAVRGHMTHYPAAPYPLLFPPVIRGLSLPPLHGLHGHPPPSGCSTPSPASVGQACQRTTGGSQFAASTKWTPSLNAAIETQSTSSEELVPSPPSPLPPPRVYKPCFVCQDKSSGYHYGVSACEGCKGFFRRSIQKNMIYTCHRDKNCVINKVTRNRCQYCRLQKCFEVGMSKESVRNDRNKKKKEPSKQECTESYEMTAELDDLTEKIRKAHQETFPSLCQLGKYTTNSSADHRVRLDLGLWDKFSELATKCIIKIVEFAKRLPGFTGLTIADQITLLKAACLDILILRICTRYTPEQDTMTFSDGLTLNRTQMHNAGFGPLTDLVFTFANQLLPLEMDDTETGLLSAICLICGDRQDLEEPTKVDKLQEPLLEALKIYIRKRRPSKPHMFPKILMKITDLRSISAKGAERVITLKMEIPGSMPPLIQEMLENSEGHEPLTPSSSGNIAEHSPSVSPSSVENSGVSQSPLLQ

[5] = molecular target: T4, Retinoic acid receptor RXR-beta (Homo sapiens) (UniProt P28702); experiment: Agonist activity at yeast GAL4 fused human RXRbeta ligand binding domain expressed in HeLa cells assessed as receptor transactivation by luciferase reporter gene assay
T4 sequence (whole entry): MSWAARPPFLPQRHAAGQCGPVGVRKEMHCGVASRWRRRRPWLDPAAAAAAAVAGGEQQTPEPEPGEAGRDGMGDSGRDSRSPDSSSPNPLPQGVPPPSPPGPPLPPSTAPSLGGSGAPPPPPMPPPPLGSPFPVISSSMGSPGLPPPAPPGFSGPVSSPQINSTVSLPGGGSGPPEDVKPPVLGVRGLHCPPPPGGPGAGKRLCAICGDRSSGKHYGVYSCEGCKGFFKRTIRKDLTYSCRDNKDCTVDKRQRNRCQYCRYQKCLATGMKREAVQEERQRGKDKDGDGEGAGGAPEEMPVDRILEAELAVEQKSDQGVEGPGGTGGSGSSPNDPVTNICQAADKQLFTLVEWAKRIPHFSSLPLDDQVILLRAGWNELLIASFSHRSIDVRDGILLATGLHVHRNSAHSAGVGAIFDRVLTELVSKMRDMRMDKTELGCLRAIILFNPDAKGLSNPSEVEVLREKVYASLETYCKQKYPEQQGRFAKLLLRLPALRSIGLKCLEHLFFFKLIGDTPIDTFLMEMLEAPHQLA

[6] = molecular target: T1, Retinoic acid receptor alpha (Mus musculus); experiment: (§5) Antagonist activity at yeast GAL4 fused mouse RARalpha ligand binding domain expressed in HeLa cells assessed as inhibition of TTNPB-induced receptor transactivation by luciferase reporter gene assay; in short: as §3
[7] = molecular target: T4, Retinoic acid receptor RXR-beta (Homo sapiens); experiment: Antagonist activity at yeast GAL4 fused human RXRbeta ligand binding domain expressed in HeLa cells assessed as inhibition of receptor transactivation by luciferase reporter gene assay
[8] = molecular target: T5, Retinoic acid receptor gamma (Mus musculus, UniProt P18911); experiment: as §2; in short: as §3
T5 sequence (P18911 whole entry): T2 sequence (whole entry)

[9] = molecular target: T6, Retinoic acid receptor beta (Mus musculus, UniProt P22605); experiment: as §4; in short: as §3
T6 sequence (P22605 whole entry): T3 sequence (whole entry)

[10] = molecular target: T7, Retinoic acid receptor alpha (Mus musculus, UniProt P11416); experiment: as §5; in short: as §3
T7 sequence (P11416 whole entry): T1 sequence (whole entry)

Row | Structure (SMILES) | Activity [1] | Activity [2] | inhibition [3] | inhibition [4] | Activity [5] | inhibition [6] | also measured
1 | CC1(C)CC=C(C#Cc2ccccc2)c2ccc(C(O)C(=O)Nc3ccc(C(=O)O)cc3F)cc21 (racemic) | inactive | inactive |  |  |  |  | 
2 | CC1(C)CC=C(c2ccccc2)c2ccc(C(=O)C(=O)Nc3ccc(C(=O)O)cc3F)cc21 |  |  | Active | Active | Active | Active | 
3 | CC1(C)CC=C(c2ccccc2)c2ccc(C(=O)/C=C/c3ccc(C(=O)O)cc3)cc21 | Active | Active |  |  |  |  | inhibition [7]: Active
4 | CC1(C)CC=C(C#Cc2ccccc2)c2ccc(C3=NOC(c4ccc(C(=O)O)cc4)C3)cc21 (racemic) |  |  |  |  |  |  | IC50 [8]: 3000 nM
5 | Cc1ccc(C2=CCC(C)(C)c3cc(C(=O)/C=C/c4ccc(C(=O)O)cc4)ccc32)cc1 |  |  |  |  |  |  | IC50 [9]: 400 nM; IC50 [10]: < 300 nM
6 | CC1(C)CC=C(c2ccccc2)c2ccc(C(O)C(=O)Nc3ccc(C(=O)O)cc3F)cc21 (racemic) | Active | Active | Active | Active | inactive | Active | 
7 | CC1(C)CC=C(c2ccccc2)c2ccc(C3=NOC(c4ccc(C(=O)O)cc4)C3)cc21 (racemic) |  |  |  |  |  |  | IC50 [8]: > 10000 nM
8 | Cc1ccc(C2=CCC(C)(C)c3cc(C(O)/C=C/c4ccc(C(=O)O)cc4)ccc32)cc1 (racemic) |  | inactive |  |  |  |  | IC50 [9]: 2000 nM; IC50 [10]: 400 nM

More lines, main results first:

Row | Activity [1] | Activity [2] | inhibition [3] | inhibition [4] | Activity [5] | inhibition [6] | Structure (SMILES) | also measured
9 |  |  | inactive |  |  |  | Cc1ccc(C2=CCC(C)(C)c3cc(C4=NOC(c5ccc(C(=O)O)cc5)C4)ccc32)cc1 (racemic) | 
10 |  |  | Active | Active | Active | Active | CC1(C)CC=C(C#Cc2ccccc2)c2ccc(C(=O)C(=O)Nc3ccc(C(=O)O)cc3F)cc21 | 
11 |  |  | Active | Active | Active | Active | Cc1ccc(C2=CCC(C)(C)c3cc(C(=O)C(=O)Nc4ccc(C(=O)O)cc4F)ccc32)cc1 | 
12 | Active | Active |  |  | inactive |  | CC1(C)CC=C(C#Cc2ccccc2)c2ccc(C(=O)/C=C/c3ccc(C(=O)O)cc3)cc21 | inhibition [7]: Active
13 | inactive | inactive | inactive | inactive | inactive | inactive | Cc1ccc(C2=CCC(C)(C)c3cc(C(O)C(=O)Nc4ccc(C(=O)O)cc4F)ccc32)cc1 (racemic) | 
